Experimental data from ChEMBL document CHEMBL1124947, “Cationic antiprotozoal drugs. Trypanocidal activity of 2-(4'-formylphenyl)imidazo[1,2-a]pyridinium guanylhydrazones and related derivatives of quaternary heteroaromatic compounds” (J Med Chem, 1990).

Assays:
Type in all cases: functional
Mus musculus [1] = experiment: Trypanocidal Activity at I.C.E. value 0.61 when administered subcutaneously.
Procedure, shortened: (§1)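 Mice, in groups of five per dose, were given a standard inoculum of blood-stage T. rhodesiense that is lethal to all untreated controls, then dosed subcutaneously. Usually 11 dose levels were used (2^n × 0.42 mg/kg).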

Mus musculus [2] = experiment: Trypanocidal Activity at I.C.E. value 0.35 when administered subcutaneously.
Procedure, shortened: (§2)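 Blood-stage T. rhodesiense infection came from a standard inoculum lethal to all untreated mice. Drug was given by subcutaneous injection to groups of five mice. Survival beyond 30 days counted as cure. […] Sub-curative doses scored 0, and data were normalized at each dose.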

[3] = system: Trypanosoma brucei rhodesiense; experiment: In Vitro measurement of inhibition of leucine uptake in cell culture of Trypanosoma rhodesiense.; settings: read-out: ID50 (the source's name)
Procedure, shortened: (§3)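 Trypanosomes harvested from infected rats, cultured 3 h with several concentrations of drug, usually 0.1–100 µg/mL. Radiolabeled L-leucine uptake measured. ID50 is the concentration in µg/mL giving 50% inhibition of incorporation.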

[4] = system: Trypanosoma brucei rhodesiense; experiment: In Vitro measurement of inhibition of thymidine uptake in cell culture of Trypanosoma rhodesiense.; settings: read-out: ID50 (the source's name)
Procedure, shortened: (§4)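 Parasites harvested from infected rats and incubated 3 h across a drug concentration series, usually 0.1–100 µg/mL. Incorporation of radiolabeled thymidine measured. ID50 is the concentration (µg/mL) producing 50% inhibition.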

Mus musculus [5] = experiment: Trypanocidal Activity at I.C.E. value 0.80 when administered subcutaneously.; procedure, shortened: as §1
Mus musculus [6] = experiment: Trypanocidal Activity at I.C.E. value 0.59 when administered subcutaneously.; procedure, shortened: as §1
Mus musculus [7] = experiment: Trypanocidal Activity at I.C.E. value 0.23 when administered perorally.
Mus musculus [8] = experiment: Trypanocidal Activity at I.C.E. value 0.24 when administered subcutaneously; procedure, shortened: as §2
Mus musculus [9] = experiment: Trypanocidal Activity at I.C.E. value 0.64 when administered perorally.
[10] = system: Trypanosoma brucei rhodesiense; experiment: In Vitro measurement of inhibition of Leucine uptake in cell culture of Trypanosoma rhodesiense.; settings: read-out: ID50 (the source's name); procedure, shortened: as §3
Mus musculus [11] = experiment: Trypanocidal Activity at I.C.E. value 0.39 when administered subcutaneously.; procedure, shortened: as §2
Mus musculus [12] = experiment: Trypanocidal Activity at I.C.E. value 0.7 when administered subcutaneously.; procedure, shortened: as §1
Mus musculus [13] = experiment: Trypanocidal Activity at I.C.E. value 0.67 when administered subcutaneously.; procedure, shortened: as §1
Mus musculus [14] = experiment: Trypanocidal Activity at I.C.E. value 0.50 when administered perorally.
Mus musculus [15] = experiment: Trypanocidal Activity at I.C.E. value 0.71 when administered subcutaneously.; procedure, shortened: as §1
Mus musculus [16] = experiment: Trypanocidal Activity at I.C.E. value 0.32 when administered perorally.
[17] = system: Trypanosoma brucei rhodesiense; experiment: In Vitro Trypanosomal activity in rats was measured uptake of radiolabeled Thymidine; settings: read-out: ID50 (the source's name); procedure, shortened: as §4
[18] = system: Trypanosoma brucei rhodesiense; experiment: In Vitro Trypanosomal activity in rats was measured uptake of radiolabeled Leucine; settings: read-out: ID50 (the source's name); procedure, shortened: as §3
Mus musculus [19] = experiment: Trypanocidal Activity at I.C.E. value 0.65 when administered subcutaneously.; procedure, shortened: as §1
Mus musculus [20] = experiment: Trypanocidal Activity at I.C.E. value 0.53 when administered perorally.
Mus musculus [21] = experiment: Trypanocidal Activity at I.C.E. value 0.68 when administered subcutaneously.; procedure, shortened: as §1

Compound: CCNC(=N)N/N=C/c1ccc(/C=C/c2n(C)cc[n+]2C)cc1.Cc1ccc(S(=O)(=O)O)cc1.Cc1ccc(S(=O)(=O)[O-])cc1
- CD50 (Mus musculus [1]): 0.11 mg/kg

Compound: Br.CCN(CC)C(=N)N/N=C/c1ccc(-c2cn3ccccc3[n+]2C)cc1.[Br-]
- CD50 (Mus musculus [2]): 0.2 mg/kg
- IC50 [3]: 1 µg/mL
- IC50 [4]: 1.1 µg/mL

Compound: Br.CC/N=C(\NCC)N/N=C/c1ccc(/C=C/c2cn3ccccc3[n+]2C)cc1.[Br-]
- CD50 (Mus musculus [5]): 0.4 mg/kg

Compound: Br.Cn1c[n+](Cc2ccc(/C=N/NC3=NCCCN3)cc2)c2ccccc21.[Br-]
- CD50 (Mus musculus [6]): 1.6 mg/kg
- CD50 (Mus musculus [7]): 106 mg/kg

Compound: Br.C/N=C(/N/N=C/c1ccc(-c2cn3ccccc3[n+]2C)cc1)SC.[Br-]
- CD50 (Mus musculus [8]): 26 mg/kg

Compound: Br.C[n+]1c(-c2ccc(/C=N/NC(=N)N3CCCC3)cc2)cn2ccccc21.[Br-]
- CD50 (Mus musculus [9]): 6.6 mg/kg
- IC50 [10]: 0.6 µg/mL
- CD50 (Mus musculus [11]): 0.06 mg/kg
- IC50 [4]: 0.6 µg/mL

Compound: Br.Cc1cccc2n1cc(COc1ccc(/C=N/NC3=NCCCN3)cc1)[n+]2C.[Br-]
- CD50 (Mus musculus [12]): 0.8 mg/kg
- CD50 (Mus musculus [13]): 0.4 mg/kg

Compound: C[n+]1c(-c2ccc(/C=N/NC(=N)N)cc2)cn2cc(Cl)ccc21.Cc1ccc(S(=O)(=O)O)cc1.Cc1ccc(S(=O)(=O)[O-])cc1
- CD50 (Mus musculus [14]): 13 mg/kg
- CD50 (Mus musculus [11]): 1.6 mg/kg

Compound: Br.CCCCNC(=N)N/N=C/c1ccc(-c2cn3ccc(C)cc3[n+]2C)cc1.[Br-]
- CD50 (Mus musculus [15]): 0.4 mg/kg
- CD50 (Mus musculus [16]): 26 mg/kg

Compound: C[n+]1c(-c2ccc(/C=N/Nc3nc[nH]n3)cc2)cn2ccccc21.[Br-]
- IC50 [17]: 0.5 µg/mL
- IC50 [18]: > 10 µg/mL
- CD50 (Mus musculus [19]): 0.8 mg/kg

Compound: Br.Cn1c(COc2ccc(/C=N/NC3=NCCN3)cc2)[n+](C)c2ccccc21.[Br-]
- CD50 (Mus musculus [20]): 13 mg/kg
- CD50 (Mus musculus [21]): 0.2 mg/kg
